From ChEMBL document CHEMBL3785064, “Cylindrofridins A-C, Linear Cylindrocyclophane-Related Alkylresorcinols from the Cyanobacterium Cylindrospermum stagnale” (J Nat Prod, 2016)
Converted amounts (≈) assume the structure as drawn.

Columns and labels:
Staphylococcus aureus = test: Antibacterial activity against methicillin-resistant Staphylococcus aureus isolate 1 B690208 after 24 hrs; type: functional; settings: isolate 1 B690208, 24 h
In short: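 MIC determined against MRSA; vancomycin and fusidic acid served as positive controls.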

Streptococcus pneumoniae = test: Antibacterial activity against Streptococcus pneumoniae ATCC 49619 after 24 hrs; type: functional; settings: ATCC 49619, 24 h
Escherichia coli = test: Antibacterial activity against Escherichia coli isolate 13 V676803 after 24 hrs; type: functional; settings: isolate 13 V676803, 24 h
Klebsiella pneumoniae = test: Antibacterial activity against Klebsiella pneumoniae isolate 18 B224106 after 24 hrs; type: functional; settings: isolate 18 B224106, 24 h
Pseudomonas aeruginosa = test: Antibacterial activity against Pseudomonas aeruginosa isolate 22 V143708 after 24 hrs; type: functional; settings: isolate 22 V143708, 24 h
HaCaT = test: Cytotoxicity against human HaCaT cells by Cell titre-blue assay; type: cell-based
In short: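 Nontumorigenic human keratinocyte HaCaT cells were tested with mitoxantrone as the positive control, and results are reported as IC50 in μM.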

| SMILES | MIC (Staphylococcus aureus) [µM] | MIC (Streptococcus pneumoniae) [µM] | MIC (Escherichia coli) [µM] | MIC (Klebsiella pneumoniae) [µM] | MIC (Pseudomonas aeruginosa) [µM] | IC50 (HaCaT) [µM] |
| --- | --- | --- | --- | --- | --- | --- |
| CCCCC(Cl)CCCC[C@H](C)[C@@H](OC(C)=O)c1cc(O)c([C@@H](CCCC)CCCC[C@H](C)[C@@H](OC(C)=O)c2cc(O)cc(O)c2)c(O)c1 (some centres undefined) | > 71 | > 71 | > 71 | > 71 | > 71 | 25 |
| CCCCC(Cl)CCCC[C@H](C)[C@@H](O)c1cc(O)c([C@@H](CCCC)CCCC[C@H](C)[C@@H](OC(C)=O)c2cc(O)cc(O)c2)c(O)c1 (some centres undefined) | > 75 | > 75 | > 75 | > 75 | > 75 | 25 |
| CCCCC(Cl)CCCC[C@H](C)[C@@H](OC(C)=O)c1cc(O)cc(O)c1 (some centres undefined) | 8.6 (≈ 3.19 µg/mL) | 17 (≈ 6.31 µg/mL) | > 135 | > 135 | > 135 | 100 |
| CCCC[C@H]1CCCC[C@H](C)[C@@H](O)c2cc(O)c(c(O)c2)[C@@H](CCCC)CCCC[C@H](C)[C@@H](OC(C)=O)c2cc(O)c1c(O)c2 | 0.1 (≈ 0.0627 µg/mL) | 0.3 (≈ 0.188 µg/mL) | > 80 | > 80 | > 80 | 2.9 |
| CCCC[C@H]1CCCC[C@H](C)[C@@H](OC(C)=O)c2cc(O)c(c(O)c2)[C@@H](CCCC)CCCC[C@H](C)[C@@H](OC(C)=O)c2cc(O)c1c(O)c2 | 0.9 (≈ 0.602 µg/mL) | 2.4 (≈ 1.61 µg/mL) | > 75 | > 75 | > 75 | 11 |
| CN[C@@H](CC(C)C)C(=O)N[C@H]1C(=O)N[C@@H](CC(N)=O)C(=O)N[C@H]2C(=O)N[C@H]3C(=O)N[C@H](C(=O)N[C@@H](C(=O)O)c4cc(O)cc(O)c4-c4cc3ccc4O)[C@H](O)c3ccc(c(Cl)c3)Oc3cc2cc(c3O[C@H]2O[C@@H](CO)[C@H](O)[C@@H](O)[C@@H]2O[C@@H]2C[C@@](C)(N)[C@@H](O)[C@@H](C)O2)Oc2ccc(cc2Cl)[C@H]1O | – | 3.8 (≈ 5.51 µg/mL) | – | – | – | – |
| CCCC[C@H]1CCCC[C@H](C)[C@@H](O)c2cc(O)c(c(O)c2)[C@@H](CCCC)CCCC[C@H](C)[C@@H](O)c2cc(O)c1c(O)c2 [CYLINDROCYCLOPHANE A] | 0.1 (≈ 0.0585 µg/mL) | 0.3 (≈ 0.175 µg/mL) | > 85 | > 85 | > 85 | 5 |
| CC(=O)O[C@H]1C[C@@]2(C)[C@@H](C[C@@H](O)[C@H]3[C@@]4(C)CC[C@@H](O)[C@@H](C)[C@@H]4CC[C@@]32C)/C1=C(\CCC=C(C)C)C(=O)O [FUSIDIC ACID] | 1.4 (≈ 0.723 µg/mL) | – | – | – | – | – |
| O=C1c2c(O)ccc(O)c2C(=O)c2c(NCCNCCO)ccc(NCCNCCO)c21 [MITOXANTRONE] | – | – | – | – | – | 3.9 |
